Runt-CBFb FRET: blocks binding of human RUNX1 Runt domain to CBFb; Q01196+Q13951; Cerulean-Runt/Venus-CBFb FRET ratio 530/480, 1 h; inhibition, % at 20 µM; 0.46% of 220,000 active; AID 1496;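 active means inhibition over about 50% at 20 µM in the single-dose screen, limit read from the data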;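 further: 0% = DMSO wells and 100% = excess unlabeled CBFb competitor control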
Target sequence (Q01196 whole entry, looked up, the tested form may be a part): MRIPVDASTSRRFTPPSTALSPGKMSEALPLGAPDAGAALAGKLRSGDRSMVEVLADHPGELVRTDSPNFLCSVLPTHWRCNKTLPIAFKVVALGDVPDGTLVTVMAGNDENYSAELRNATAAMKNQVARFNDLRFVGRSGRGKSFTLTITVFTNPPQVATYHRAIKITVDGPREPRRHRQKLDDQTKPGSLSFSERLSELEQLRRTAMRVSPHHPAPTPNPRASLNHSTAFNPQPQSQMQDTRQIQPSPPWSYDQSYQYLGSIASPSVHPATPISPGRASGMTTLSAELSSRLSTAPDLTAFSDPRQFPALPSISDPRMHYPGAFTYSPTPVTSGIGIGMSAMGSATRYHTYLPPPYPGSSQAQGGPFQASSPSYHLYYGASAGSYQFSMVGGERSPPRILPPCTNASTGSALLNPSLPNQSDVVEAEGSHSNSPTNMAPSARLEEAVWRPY
Target sequence (Q13951 whole entry, looked up, the tested form may be a part): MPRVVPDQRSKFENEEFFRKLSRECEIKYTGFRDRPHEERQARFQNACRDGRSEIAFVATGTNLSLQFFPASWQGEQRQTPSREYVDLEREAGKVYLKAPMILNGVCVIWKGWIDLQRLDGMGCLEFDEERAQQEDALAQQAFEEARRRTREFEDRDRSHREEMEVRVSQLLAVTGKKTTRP
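Reagent – Venus-CBFb binding partner, 100 nM · Assay system – Cerulean-tagged RUNX1 Runt domain (FRET donor) fusion protein · Input – 100 nM per protein · Incubation – two 1 h room-temperature incubations shielded from light · Measured by – FRET fluorescence · Medium – Tris buffer pH 7.5 with salts and BSA · Benchmarks – unlabeled CBFb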
Runt-SMMHC FRET: blocks binding of human RUNX1 Runt domain to CBFb-SMMHC. 0.74% of 220,000 active. AID 1434. Cerulean-Runt/Venus-CBFb-SMMHC FRET ratio 530/480, 1 h. inhibition, % at 20 µM;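 active means mean inhibition across duplicate retests at 20 µM reaching about 50%, limit read from the data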;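 further: 0% = DMSO wells and 100% = wells with excess untagged CBFb-SMMHC; inhibitors lower the FRET ratio by blocking Runt binding to CBFb-SMMHC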
Hck Nef HTS: inhibitors of human Hck kinase activated by Nef; P08631; Recombinant Hck-YEEI plus Nef, Z-Lyte FRET kinase assay; inhibition, % at 20 µM; 0.68% of 220,000 active; AID 463187;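 active means Hck-Nef kinase inhibition above about 50%, limit read from the data; inactive means inhibition below that limit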;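 further: 0% = DMSO with Hck plus Nef and 100% = Hck alone without Nef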
RanGTP-Imp inh: disruptors of Ran-importin-beta complex formation – biochemical, FRET, CFP-Ran, YFP-importin-beta, homogeneous, primary screen. cell-free CFP-Ran/YFP-importin-beta FRET ratio. inhibition, % (test concentration not listed). AID 2216. 1.1% of 300,000 active;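 active means more than half of the replicate wells show a fall in the fluorescence ratio signal beyond about 16%, limit read from the data, passing the limit was not always enough; inconclusive means exactly half of the replicate wells pass the set limit; inactive means fewer than half of replicates pass the limit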;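 further: 0% = DMSO wells and 100% = Ran loaded with GDP instead of GTP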
* hit, by the source's call; u = inconclusive; x = no result shown. Only some compounds are listed: those with a hit (about 1.8% of all), similar ones and a draw of the others.

SMILES	Runt-CBFb FRET	Runt-SMMHC FRET	Hck Nef HTS	RanGTP-Imp inh
O=C(O)c1ccc(S(=O)(=O)c2ccc([N+](=O)[O-])cc2[N+](=O)[O-])cc1	x	x	x	-1
CCc1noc(C)c1C(=O)Nc1cc(S(=O)(=O)N2CCOCC2)ccc1OC(C)C	x	x	x	1
CC(C)(C)c1ccc(/C=N/NC(=O)CN2CCS(=O)(=O)CC2)cc1	x	x	x	-3
N#Cc1c2ccc(O)cc2n2ccccc12	20	86*	-79	19*
CCN(CC)c1ccc(/C=C(\C#N)C(N)=O)cc1	29	63*	20	x
CCn1c(SCC(=O)NC2CCCCC2)nc2ccccc2c1=O	x	x	x	4
CCN1CCc2c(sc(NC(=O)COc3ccccc3)c2C(=O)OC)C1	x	x	x	87*
O=C(c1nc2n(n1)C(c1ccc(Cl)cc1)C=C(c1ccccc1)N2)N1CCOCC1 (configuration not stated)	-16	62*	-24	-67
Cc1ccc(S(=O)(=O)NC(C)C(=O)NC(C)c2cccs2)cc1 (configuration not stated)	x	x	x	3
Cc1ccccc1-n1ncc2c1CC(C)(C)CC2NC(=O)C1=CC(=O)CC(C)(C)O1 (configuration not stated)	x	x	x	0
N#Cc1c(N)n(CCOC(=O)c2cccc([N+](=O)[O-])c2)c2nc3ccccc3nc12	4	31	2	4
CCCn1c(=N)c(C#N)cc2c(=O)n3ccccc3nc21	32	76*	60*	179*
COC(=O)C1=COC(C)C2CN3CCc4c([nH]c5cc(OC)c(OC)cc45)C3CC12 (configuration not stated)	-16	-43	21	5
CCC1=[N+](CC(=O)c2ccc(C)cc2)CCn2c(C)ccc21	-4	-15	2	44*
CCN1C(=O)N/C(=C/c2ccc(C)o2)C1=O	14	1	5	-4
O=C1Nc2cccnc2N(C(=O)CCl)c2ccccc21	x	x	x	1
CC(=O)Nc1ccc(NC(=O)C(C)OC(=O)CNC(=O)c2ccc(-c3ccccc3)cc2)cc1 (configuration not stated)	x	x	x	-1
CCOC(=O)c1ccc[n+](CC(=O)c2ccccc2)c1	-3	-9	-1	25*
CN(C)CCN1C(=O)C(=O)/C(=C(/O)c2ccc3c(c2)OCCO3)C1c1ccccn1 (configuration not stated)	2	-1	14	24*
COCCNC(=O)C(C#N)c1nc2ccccc2nc1N1CCCCCC1 (configuration not stated)	44	51*	1	72*
NC(=S)N/N=C1/CCSc2ccc3ccccc3c21	5	0	19	0
O=C(Nc1ccc(F)cc1)c1ccccc1S(=O)(=O)c1ccccc1[N+](=O)[O-]	0	-1	-1	-3
COc1ccc(NC(=O)CN2C(=O)NC3(CCCC3)C2=O)cc1OC	x	x	x	-1
C(=N\n1cnnc1)/c1ccc(N2CCOCC2)cc1	-1	2	2	u
CC(C)CN(C(=O)C1CCCO1)C1CCS(=O)(=O)C1 (configuration not stated)	x	x	x	-4
SMILES	Runt-CBFb FRET	Runt-SMMHC FRET	Hck Nef HTS	RanGTP-Imp inh
COc1ccc(CCNC(=O)c2cc3c(=O)n4cccc(C)c4nc3n(Cc3ccco3)c2=N)cc1OC	x	x	x	53*
O=c1c2c([nH]c3ccccc13)CCCC2	-3	-2	-1	2
Nc1cccc2c1C(=O)N(CC(=O)NC13CC4CC(CC(C4)C1)C3)C2=O	20	93*	14	5
O=C(CCC(=O)N/N=C/c1ccc(Br)s1)NCc1ccccc1	-1	3	-2	0
N=c1c(S(=O)(=O)c2ccc(Cl)cc2)cc2c(=O)n3ccccc3nc2n1Cc1ccco1	x	x	x	96*
COc1ccc(Cn2c(O)c(C=Nc3ccccc3)c3ccccc3c2=O)cc1	-7	-20	3	-6
CCn1cc(S(=O)(=O)Nc2cc(C(=O)OC)ccc2C)cn1	x	x	x	32*
CN1CCc2c(sc3c2C(=O)NC(c2ccc(-c4cccc(Cl)c4)o2)N3)C1 (configuration not stated)	115*	85*	3	103*
CC(C)NC(=O)COc1coc(CN2CCN(C(=O)c3ccco3)CC2)cc1=O	x	x	x	2
CCOc1ccc(NC2=CC(=O)CC(c3ccco3)C2)cc1 (configuration not stated)	3	1	18	5
O=S(=O)(c1ccccc1)N1N=C(c2cccs2)CC1c1ccc(F)cc1 (configuration not stated)	-1	-10	-2	1
CN1/C(=C\C(=O)c2cccc(S(=O)(=O)N3CCCCC3)c2)C(C)(C)c2ccccc21	-8	62	6	21*
CCC1=[N+](CC(=O)c2ccc(Br)cc2)CCn2c(C)ccc21	-4	7	4	7
Fc1ccc(CNc2nc(-c3ccco3)cc(C(F)(F)F)n2)cc1	6	-17	5	58*
CCN(C(=O)CN1CCc2ccccc21)c1c(N)n(Cc2ccccc2)c(=O)[nH]c1=O	9	57*	17	6
Cc1cc(N)c(NC2=CC(=O)CC(C)(C)C2)cc1C	0	-12	10	22*
CCOC(=O)/C=C(\C)Sc1cc(O)c2ccccc2c1O	27	61*	-167	x
CCOC(=O)c1cc2c(=O)n3ccccc3nc2n(CCOC)c1=NC(=O)c1c(-c2c(F)cccc2Cl)noc1C	68*	86*	39	x
Cc1sc(NC(=O)CCCC(=O)O)c(C(N)=O)c1-c1ccccc1	3	-8	102*	1
Cc1ccc(CNC(=O)c2cc3c(=O)n4cccc(C)c4nc3n(CC3CCCO3)c2=N)cc1 (configuration not stated)	17	42	x	x
Cc1ncc(CC(=O)n2cc(C(=O)c3cc(F)ccc3O)cn2)s1	2	5	45	u
CCOc1cc(-c2cc(-c3ccc(N)cc3)nc(N)c2C#N)ccc1O	46	80*	17	48*
COc1ccccc1N(C)S(=O)(=O)c1ccc(Cl)c(C(=O)Nc2cccc(C)n2)c1	x	x	x	8
O=C1C=C(Nc2ccc(Cl)cc2)CC(c2ccco2)C1 (configuration not stated)	1	-1	10	29*
Oc1ccc2ccccc2c1/C=N/n1cnnc1	67*	116*	-3	3
SMILES	Runt-CBFb FRET	Runt-SMMHC FRET	Hck Nef HTS	RanGTP-Imp inh
CCOC(=O)c1c(-c2cccs2)csc1NC(=O)C(C)(C)C	110*	-6	-2	-3
Cc1cc(/C=C2\SC(=S)N(C)C2=O)c(C)n1-c1ccccc1O	x	x	x	44*
Cc1cc(C(=O)CN2C(=O)c3cccc(N)c3C2=O)c(C)n1Cc1cccs1	19	62*	2	66*
CC(=O)Nc1ccc(S(=O)(=O)C(C#N)c2nc3ccccc3nc2NCCCO)cc1 (configuration not stated)	14	18	165*	4
COc1cc2[nH]c3c(=O)n4c(nc3c2cc1OC)SCCC4	-2	-4	34	-1
CCOC(=O)/C=C1/N(C)c2ccccc2C1(C)C	0	1	28	3
N#CC1=C(N)C(C#N)(C#N)C(c2ccncc2)C2CN(C(=O)OCc3ccccc3)CC=C12 (configuration not stated)	15	22	9	14
CC(=O)N1c2ccc(S(=O)(=O)N(C)c3cc(C)ccc3C)cc2CC1C (configuration not stated)	x	x	x	-1
CNS(=O)(=O)c1cn(CC(=O)N(C)Cc2ccccc2)cc1S(=O)(=O)NC	x	x	x	1
COc1ccc(C2c3sc(=O)[nH]c3SC3C4CCC(C4)C23)cc1 (configuration not stated)	14	4	-2	5
